This is an account of results in ChEMBL document CHEMBL1123157, “Thromboxane synthetase inhibitors and antihypertensive agents. 1. N-[(1H-imidazol-1-yl)alkyl]aryl amides and N-[(1H-1,2,4-triazol-1-yl)alkyl]aryl amides” (J Med Chem, 1986).

Assay [1] concerns the target T1, Thromboxane-A synthase (Rattus norvegicus, UniProt P49430).
T1 sequence (P49430 whole entry): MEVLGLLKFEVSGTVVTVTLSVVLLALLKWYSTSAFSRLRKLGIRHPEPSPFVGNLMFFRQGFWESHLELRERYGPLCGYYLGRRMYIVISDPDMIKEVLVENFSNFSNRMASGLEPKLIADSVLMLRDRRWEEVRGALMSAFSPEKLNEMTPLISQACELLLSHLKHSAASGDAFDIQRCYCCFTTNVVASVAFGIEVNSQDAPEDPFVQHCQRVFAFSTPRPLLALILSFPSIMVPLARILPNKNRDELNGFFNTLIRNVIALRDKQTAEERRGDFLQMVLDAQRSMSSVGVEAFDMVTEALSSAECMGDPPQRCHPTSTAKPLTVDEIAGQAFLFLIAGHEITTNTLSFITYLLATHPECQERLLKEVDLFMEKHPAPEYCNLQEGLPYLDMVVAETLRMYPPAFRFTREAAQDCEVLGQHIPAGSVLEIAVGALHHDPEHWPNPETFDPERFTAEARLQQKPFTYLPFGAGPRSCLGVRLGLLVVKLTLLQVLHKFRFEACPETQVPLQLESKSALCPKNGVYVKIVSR
Kind of assay: Compound was tested for inhibitory activity against thromboxane synthetase. An outline of the steps: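 Washed SHR platelets in oxygenated Krebs phosphate buffer, pH 7.4, 4.5-6.0 × 10^4/μL, incubated with vehicle or drug for 10 min at 37 °C. Stopped with ice and citric acid. Supernatant TXB2 measured by RIA; TXB2 in boiled controls subtracted; % inhibition calculated.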

For assay [2], the system named is Rattus norvegicus. Kind of assay: Antihypertensive activity in spontaneously hypertensive rats tested at 100 mg/kg po/day for 2 days. It is filed as functional, organism-based. Set-up: dose 100 mg/kg. An outline of the steps:
(§1)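 Male 16-week-old Okamoto SHR (mean arterial pressure about 170 mmHg), 1-3 rats per compound. Given by gavage in 2% preboiled starch (50 mg/mL), 100 mg/kg or less, with 0.9% NaCl load (25 mL/kg). Second dose without saline 24 h later. Mean arterial pressure measured 28 h after first dose. Active if ≤116 mmHg in one rat or mean ≤122 mmHg in two.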

Assay [3] concerns the target T2, Thromboxane-A synthase (Rattus norvegicus) (UniProt P49430).
T2 sequence (whole entry): T1 sequence (P49430 whole entry)
Description: Inhibitory activity for thromboxane synthetase determined by TXB2 levels in platelets from spontaneously hypertensive rats. The following applies: concentration not given here. Further details: concentration or dose not given beside the values. In outline:
(§2)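 Washed SHR platelets in oxygenated Krebs phosphate buffer, pH 7.4, 4.5-6.0 × 10^4/μL, incubated with vehicle or drug for 10 min at 37 °C. Stopped with ice and citric acid. Supernatant TXB2 measured by RIA; TXB2 in boiled controls subtracted; % inhibition calculated. IC50 read graphically from % inhibition vs log concentration; single-point screen at 10^-4 M.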

Assay [4] deals with T1, Thromboxane-A synthase. Kind of assay: compound was tested for inhibitory activity against thromboxane synthetase,. In outline: as §2
For assay [5], the system named is Rattus norvegicus. Description: Antihypertensive activity in spontaneously hypertensive rats at 100 mg/kg po/day for 2 days. Format: functional, organism-based. Set-up: dose 100 mg/kg. An outline of the steps:
as §1

The source made the active and inactive calls.

Consider `CSc1ccc(C(=O)NCCCn2ccnc2)cc1`, for which, at Thromboxane-A synthase [1], the IC50 (in general, the concentration that gives 50% inhibition) worked out at 500 nM. For the same compound, the result in the assay on Rattus norvegicus [2] was inactive. Moreover, in assay [3], the inhibition – broadly, the drop in the measured response relative to a control, in per cent – was 100%.

`O=C(NCCCCCn1ccnc1)c1ccc(Cl)cc1` registered an IC50 against Thromboxane-A synthase [4] of 5000 nM. Besides, the result in the assay with Rattus norvegicus [2] was inactive. Also, the inhibition in assay [3] was 100%.

`CN(C)c1ccc(C(=O)NCCCn2cncn2)cc1`: in assay [3], the inhibition stood at 64%. In addition, the outcome with Rattus norvegicus [5] was Active.

On to `O=C(NCCCCCn1ccnc1)c1ccc(C(F)(F)F)cc1`, for which 700 nM corresponded to half-maximal inhibition on Thromboxane-A synthase [1] (IC50). The outcome with Rattus norvegicus [2] was inactive. Further, the inhibition in assay [3] was found to be 100%.

For the compound `O=C(NCCCn1ccnc1)c1ccc(C(F)(F)F)cc1`, the inhibition in assay [3] worked out at 93%. For the same compound, in the assay on Rattus norvegicus [5], the outcome was Active.

At Thromboxane-A synthase [1], `O=C(NCCCn1ccnc1)c1cccc(C(F)(F)F)c1` registered an IC50 of 4000 nM. For the same compound, in assay [3], the inhibition is 100%. Further, in the assay on Rattus norvegicus [5], the outcome was Active.

In assay [3], `Cc1cn(CCCNC(=O)c2ccc(Cl)cc2)cn1` yielded an inhibition of 93%. In the assay with Rattus norvegicus [5], the outcome was Active.

For the compound `Nc1ccc(Cl)cc1C(=O)NCCCn1ccnc1`, the inhibition in assay [3] came out at 96%. Further, the result in the assay on Rattus norvegicus [5] was Active.

In turn, `O=C(NCCCn1cnc(-c2ccccc2)c1)c1ccc(Cl)cc1` yielded an inhibition in assay [3] of 69%. In the assay on Rattus norvegicus [5], the result was Active.

As for `O=C(NCCCCCCCCn1ccnc1)c1ccc(Cl)cc1`, on Thromboxane-A synthase [1], the IC50 was 100 nM. In assay [3], the inhibition is 100%. Besides, the outcome in the assay on Rattus norvegicus [5] was Active.

`O=C(/C=C/c1ccc(Cl)cc1)NCCCn1ccnc1` yielded an inhibition in assay [3] of 98%. Also, the result in the assay on Rattus norvegicus [5] was Active.

Consider `Cc1cn(CCCNC(=O)c2ccc(C(F)(F)F)cc2)cn1`, for which the inhibition in assay [3] was found to be 92%. Besides, the result in the assay on Rattus norvegicus [5] was Active.

Compound `O=C(NCCCn1ccnc1)c1ccc(I)cc1` showed an IC50 against Thromboxane-A synthase [1] of 550 nM. The result with Rattus norvegicus [2] was inactive. Further, the inhibition in assay [3] stood at 97%.

As for `Cc1nccn1CCCNC(=O)c1ccc(Cl)cc1`, the inhibition in assay [3] was 0%. Further, in the assay on Rattus norvegicus [5], the outcome was Active.

Regarding `Cc1cn(CCCNC(=O)c2ccc(Cl)c(Cl)c2)cn1`, the inhibition in assay [3] came out at 90%. Also, in the assay on Rattus norvegicus [5], the result was Active.

In assay [3], `O=C(NCCCn1ccnc1)c1ccc(Br)cc1` registered an inhibition of 85%. Besides, in the assay on Rattus norvegicus [5], the outcome was Active.

In assay [3], `O=C(Cc1cccc(Cl)c1)NCCCn1ccnc1` yielded an inhibition of 75%. For the same compound, in the assay with Rattus norvegicus [5], the outcome was Active.

`Nc1ccccc1C(=O)NCCCn1ccnc1` gave an inhibition in assay [3] of 89%. The outcome in the assay on Rattus norvegicus [5] was Active.

In assay [3], `Cc1ccc(CC(=O)NCCCn2ccnc2)cc1` displayed an inhibition of 58%. The outcome in the assay with Rattus norvegicus [5] was Active.

For `Cc1nccn1CCCNC(=O)c1ccc(C(F)(F)F)cc1`, the inhibition in assay [3] came out at 36%. In addition, in the assay on Rattus norvegicus [5], the outcome was Active.

In assay [3], `C=CCNc1ccc(Cl)cc1C(=O)NCCCn1ccnc1` gave an inhibition of 95%. The result with Rattus norvegicus [5] was Active.

Consider `O=C(NCCCn1ccnc1)c1cccc(Br)c1`, for which, in assay [3], the inhibition turned out to be 91%. The outcome in the assay on Rattus norvegicus [5] was Active.

In assay [3], `O=C(NCCCn1ccnc1)c1ccc(Cl)cc1` had an inhibition of 95%. The result with Rattus norvegicus [5] was Active.

In the case of `O=C(NCCCn1cncn1)c1ccccc1`, in assay [3], the inhibition was determined as 77%. Moreover, the outcome with Rattus norvegicus [5] was Active.

Consider `COc1ccc(C(=O)NCCCn2cncn2)cc1`, for which the outcome in the assay on Rattus norvegicus [2] was inactive. The same compound had an inhibition in assay [3] of 70%.

Compound `Cc1cn(CCCNC(=O)c2cccc(Cl)c2)cn1` had an inhibition in assay [3] of 84%. Moreover, the result in the assay with Rattus norvegicus [5] was Active.

`O=C(NCCCCCCn1ccnc1)c1ccc(Cl)cc1` had an IC50 against Thromboxane-A synthase [1] of 800 nM. Besides, in the assay with Rattus norvegicus [2], the result was inactive. In assay [3], this compound yielded an inhibition of 100%.

Take `Cc1cn(CCCNC(=O)c2ccc(I)cc2)cn1`: the outcome in the assay with Rattus norvegicus [2] was inactive. This compound also registered an inhibition in assay [3] of 99%.

Consider `O=C(NCCCn1ccnc1)C(=O)c1ccccc1`, for which the outcome in the assay with Rattus norvegicus [2] was inactive. This compound came in with an inhibition in assay [3] of 80%.

On to `O=C(NCCCn1cncn1)c1ccc(Cl)cc1`, for which the outcome with Rattus norvegicus [2] was inactive. For the same compound, the inhibition in assay [3] worked out at 16%.

For the compound `O=C(NCCCCn1cncn1)c1ccccc1-c1ccccc1`, in the assay with Rattus norvegicus [2], the outcome was inactive. The compound also displayed an inhibition in assay [3] of 89%.

On to `O=C(NCCCn1cncn1)c1ccccc1F`, for which, in the assay with Rattus norvegicus [2], the outcome was inactive. The inhibition in assay [3] came to 25%.

Turning to `CS(=O)(=O)c1ccc(C(=O)NCCCn2ccnc2)cc1`, the outcome in the assay on Rattus norvegicus [2] was inactive. Besides, the inhibition in assay [3] was 80%.

In the case of `CC(C)(C)c1ccc(C(=O)NCCCn2cncn2)cc1`, the result in the assay on Rattus norvegicus [2] was inactive. Further, in assay [3], the inhibition worked out at 86%.

In assay [3], `O=C(NCCCCn1ccnc1)c1ccc(Br)cc1` registered an inhibition of 87%. The result with Rattus norvegicus [5] was Active.

As to `CC(CCNC(=O)c1ccc(Cl)cc1)n1ccnc1` (stereo not drawn), in the assay on Rattus norvegicus [2], the outcome was inactive. The compound further showed an inhibition in assay [3] of 96%.

In the case of `O=C(NCCCn1cncn1)c1cccc(Cl)c1`, the result with Rattus norvegicus [2] was inactive. In assay [3], this compound yielded an inhibition of 86%.

Take `O=C(COc1ccccc1)NCCCn1ccnc1`: the result in the assay with Rattus norvegicus [2] was inactive. The inhibition in assay [3] came out at 86%.

Take `O=C(COc1ccc(Cl)cc1)NCCCn1ccnc1`: the outcome in the assay on Rattus norvegicus [2] was inactive. In assay [3], this compound came in with an inhibition of 85%.

Turning to `O=C(COc1ccc(Cl)cc1)NCCCn1cncn1`, the result in the assay on Rattus norvegicus [2] was inactive. This compound also came in with an inhibition in assay [3] of 56%.

On to `CC(CCNC(=O)c1ccc(Br)cc1)n1ccnc1` (stereo not drawn), for which, in the assay on Rattus norvegicus [2], the result was inactive. The inhibition in assay [3] was 91%.

Regarding `O=C(Cc1cccc(Cl)c1)NCCCn1cncn1`, in the assay with Rattus norvegicus [2], the result was inactive. In assay [3], this compound registered an inhibition of 0%.

For `O=C(NCCCn1ccnc1)c1cccc(Cl)c1`, in assay [3], the inhibition stood at 75%. Moreover, the outcome in the assay on Rattus norvegicus [5] was Active.

Compound `Cc1cn(CCCNC(=O)c2ccc(Br)cc2)cn1` displayed an inhibition in assay [3] of 80%. Besides, the outcome in the assay on Rattus norvegicus [5] was Active.

Turning to `O=C(NCCCCn1ccnc1)c1ccc(Cl)cc1`, the IC50 against Thromboxane-A synthase [1] turned out to be 5000 nM. Also, the outcome in the assay on Rattus norvegicus [2] was inactive. For the same compound, the inhibition in assay [3] was found to be 95%.
